Measured values as given in ChEMBL document CHEMBL1629539, “Configuration of the 5'-methyl group modulates the biophysical and biological properties of locked nucleic acid (LNA) oligonucleotides” (J Med Chem, 2010).
Active and inactive are the calls of the source. The rule behind the calls is not given here.

Key:
[1] = test system: snake venom phosphodiesterase; assay: Chemical stability in presence of snake venom phosphodiesterase assessed as half life; assay type: physicochemical
[2] = test system: Mus musculus; assay: Reduction in PTEN mRNA expression in BALB/c mouse liver at 12 mg/kg, ip administered as single dose measured 72 hrs post dose; assay type: functional
Method in brief: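 Single ip injection at 12 or 60 mg/kg of phosphorothioate gapmer (14-base deoxy gap, two modified nucleotides per wing) against PTEN in Balb-c mice, n = 4/group. After sacrifice, liver PTEN mRNA reported as % down-regulation versus saline controls, and plasma ALT (IU/L) measured as the liver toxicity read-out.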

| SMILES | half-life [1] | inhibition [2] |
| --- | --- | --- |
| Cc1cn([C@H]2C[C@H](OP(=O)(O)OC[C@H]3O[C@@H](n4cc(C)c(=O)[nH]c4=O)C[C@@H]3OP(=O)(O)OC[C@H]3O[C@@H](n4cc(C)c(=O)[nH]c4=O)C[C@@H]3OP(=O)(O)OC[C@H]3O[C@@H](n4cc(C)c(=O)[nH]c4=O)C[C@@H]3OP(=O)(O)OC[C@H]3O[C@@H](n4cc(C)c(=O)[nH]c4=O)C[C@@H]3OP(=O)(O)OC[C@H]3O[C@@H](n4cc(C)c(=O)[nH]c4=O)C[C@@H]3OP(=O)(O)OC[C@H]3O[C@@H](n4cc(C)c(=O)[nH]c4=O)C[C@@H]3OP(=O)(O)OC[C@H]3O[C@@H](n4cc(C)c(=O)[nH]c4=O)C[C@@H]3OP(=O)(O)OC[C@H]3O[C@@H](n4cc(C)c(=O)[nH]c4=O)C[C@@H]3OP(=O)(O)OC[C@H]3O[C@@H](n4cc(C)c(=O)[nH]c4=O)C[C@@H]3OP(=O)(O)OC[C@@]34CO[C@@H]([C@H](n5ccc(=O)[nH]c5=O)O3)[C@@H]4OP(=O)(O)O[C@H](C)[C@@]34CO[C@@H]([C@H](n5ccc(=O)[nH]c5=O)O3)[C@@H]4O)[C@@H](CO)O2)c(=O)[nH]c1=O | 3.5 h |  |
| Cc1cn([C@@H]2O[C@@]3(COP(O)(=S)O[C@H]4[C@H]5OC[C@]4(COP(O)(=S)O[C@H]4[C@H]6OC[C@]4(COP(O)(=S)O[C@H]4[C@H]7OC[C@]4(COP(O)(=S)O[C@H]4[C@H]8OC[C@]4(COP(O)(=S)O[C@H]4[C@H]9OC[C@]4(COP(O)(=S)O[C@H]4[C@H]%10OC[C@]4(COP(O)(=S)O[C@H]4[C@H]%11OC[C@]4(COP(O)(=S)O[C@H]4[C@H]%12OC[C@]4(COP(O)(=S)O[C@H]4[C@H]%13OC[C@]4([C@H](C)O)O[C@H]%13n4ccc(N)nc4=O)O[C@H]%12n4ccc(=O)[nH]c4=O)O[C@H]%11n4cnc%11c(=O)[nH]c(N)nc%114)O[C@H]%10n4ccc(N)nc4=O)O[C@H]9n4cc(C)c(=O)[nH]c4=O)O[C@H]8n4cnc8ncnc(N)c84)O[C@H]7[n+]4c[nH]c7nc(N)[nH]c(=O)c74)O[C@H]6n4ccc(N)nc4=O)O[C@H]5n4ccc(N)nc4=O)CO[C@@H]2[C@@H]3OP(O)(=S)OC[C@@]23CO[C@@H]([C@H](n4ccc(N)nc4=O)O2)[C@@H]3OP(O)(=S)OC[C@@]23CO[C@@H]([C@H](n4cc(C)c(=O)[nH]c4=O)O2)[C@@H]3OP(O)(=S)OC[C@@]23CO[C@@H]([C@H]([n+]4c[nH]c5nc(N)[nH]c(=O)c54)O2)[C@@H]3OP(O)(=S)OC[C@@]23CO[C@@H]([C@H]([n+]4c[nH]c5nc(N)[nH]c(=O)c54)O2)[C@@H]3OP(O)(=S)OC[C@@]23CO[C@@H]([C@H](n4cnc5ncnc(N)c54)O2)[C@@H]3OP(O)(=S)OC[C@@]23CO[C@@H]([C@H](n4cc(C)c(=O)[nH]c4=O)O2)[C@@H]3OP(O)(=S)OC[C@@]23CO[C@@H]([C@H](n4ccc(=O)[nH]c4=O)O2)[C@@H]3OP(O)(=S)OC[C@@]23CO[C@@H]([C@H](n4ccc(=O)[nH]c4=O)O2)[C@@H]3O)c(=O)[nH]c1=O (some centres undefined) |  | Active |
| Cc1cn([C@H]2C[C@H](OP(=O)(O)OC[C@H]3O[C@@H](n4cc(C)c(=O)[nH]c4=O)C[C@@H]3OP(=O)(O)OC[C@H]3O[C@@H](n4cc(C)c(=O)[nH]c4=O)C[C@@H]3OP(=O)(O)OC[C@H]3O[C@@H](n4cc(C)c(=O)[nH]c4=O)C[C@@H]3OP(=O)(O)OC[C@H]3O[C@@H](n4cc(C)c(=O)[nH]c4=O)C[C@@H]3OP(=O)(O)OC[C@H]3O[C@@H](n4cc(C)c(=O)[nH]c4=O)C[C@@H]3OP(=O)(O)OC[C@H]3O[C@@H](n4cc(C)c(=O)[nH]c4=O)C[C@@H]3OP(=O)(O)OC[C@H]3O[C@@H](n4cc(C)c(=O)[nH]c4=O)C[C@@H]3OP(=O)(O)OC[C@H]3O[C@@H](n4cc(C)c(=O)[nH]c4=O)C[C@@H]3OP(=O)(O)OC[C@H]3O[C@@H](n4cc(C)c(=O)[nH]c4=O)C[C@@H]3OP(=O)(O)OC[C@@]34CO[C@@H]([C@H](n5ccc(=O)[nH]c5=O)O3)[C@@H]4OP(=O)(O)O[C@@H](C)[C@@]34CO[C@@H]([C@H](n5ccc(=O)[nH]c5=O)O3)[C@@H]4O)[C@@H](CO)O2)c(=O)[nH]c1=O | 8.1 h |  |
| Cc1cn([C@H]2CC(OP(=O)(O)OC[C@H]3O[C@@H](n4cc(C)c(=O)[nH]c4=O)C[C@@H]3OP(=O)(O)OC[C@H]3O[C@@H](n4cc(C)c(=O)[nH]c4=O)C[C@@H]3OP(=O)(O)OC[C@H]3O[C@@H](n4cc(C)c(=O)[nH]c4=O)C[C@@H]3OP(=O)(O)OC[C@H]3O[C@@H](n4cc(C)c(=O)[nH]c4=O)C[C@@H]3OP(=O)(O)OC[C@H]3O[C@@H](n4cc(C)c(=O)[nH]c4=O)C[C@@H]3OP(=O)(O)OC[C@H]3O[C@@H](n4cc(C)c(=O)[nH]c4=O)C[C@@H]3OP(=O)(O)OC[C@H]3O[C@@H](n4cc(C)c(=O)[nH]c4=O)C[C@@H]3OP(=O)(O)OC[C@H]3O[C@@H](n4cc(C)c(=O)[nH]c4=O)C[C@@H]3OP(=O)(O)OC[C@H]3O[C@@H](n4cc(C)c(=O)[nH]c4=O)C[C@@H]3OP(=O)(O)OC[C@@]34CO[C@@H]([C@H](n5ccc(=O)[nH]c5=O)O3)[C@@H]4OP(=O)(O)OC[C@@]34CO[C@@H]([C@H](n5ccc(=O)[nH]c5=O)O3)[C@@H]4O)[C@@H](CO)O2)c(=O)[nH]c1=O (some centres undefined) | 0.0433 h |  |
